In brackets after ≈: the same amount, converted by molar mass.
What was measured:
Type in all cases: functional
Escherichia coli = assay: Antibacterial activity against Escherichia coli K-12 was determined
Method in brief: (§1)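 Agar dilution MIC on Mueller–Hinton agar for reference strains of other species. Compounds were dissolved in DMSO and serially diluted two-fold. Strains were stored at -80 °C before testing. MIC was taken as the minimum concentration completely inhibiting growth.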

Helicobacter pylori [1] = assay: Antibacterial activity against Helicobacter pylori ATCC 43504 was determined
Method in brief: (§2)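 Agar dilution MIC on Columbia agar with 7% defibrinated sheep blood. Compounds were dissolved in DMSO and serially diluted two-fold. Inoculum was grown 24 h at 37 °C in Brucella broth with 5% fetal bovine serum under microaerophilic gas (5% O2, 10% CO2, 85% N2) and adjusted to about 10^8 CFU/mL, then streaked onto ~2 cm squares. Plates were incubated microaerophilically for 3 days at 37 °C. MIC was the lowest concentration giving complete growth inhibition.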

Staphylococcus aureus = assay: Antibacterial activity against Staphylococcus aureus 209P JC was determined; method in brief: as §1
Enterococcus faecalis = assay: Antibacterial activity against Enterococcus faecalis was determined; method in brief: as §1
Helicobacter pylori [2] = assay: Antibacterial activity against Helicobacter pylori HP001 was determined; method in brief: as §2
Helicobacter pylori [3] = assay: Antibacterial activity against Helicobacter pylori HP022 was determined; method in brief: as §2
Morganella morganii = assay: Antibacterial activity against Morganella morganii was determined; method in brief: as §1
Klebsiella pneumoniae = assay: Antibacterial activity against Klebsiella pneumoniae was determined; method in brief: as §1
Helicobacter pylori [4] = assay: Antibacterial activity against Helicobacter pylori HP004 was determined
Method in brief: (§3)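 Agar dilution MIC on Columbia agar with 7% defibrinated sheep blood. Compounds dissolved in DMSO and serially diluted twofold. Inoculum was H. pylori grown 24 h at 37 °C in Brucella broth with 5% fetal bovine serum under microaerophilic gas (5% O2, 10% CO2, 85% N2), adjusted to about 10^8 CFU/mL and streaked by loop. Plates were incubated microaerophilically for 3 days at 37 °C. MIC taken as the lowest concentration giving complete growth inhibition.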

Helicobacter pylori [5] = assay: Antibacterial activity against Helicobacter pylori HP021 was determined; method in brief: as §2
Helicobacter pylori [6] = assay: Antibacterial activity against Helicobacter pylori HP0018 was determined; method in brief: as §3
Helicobacter pylori [7] = assay: Antibacterial activity against Helicobacter pylori HP0019 was determined; method in brief: as §2
Helicobacter pylori [8] = assay: Antibacterial activity against Helicobacter pylori HP008 was determined; method in brief: as §2
Helicobacter pylori [9] = assay: Antibacterial activity against Helicobacter pylori HP0017 was determined; method in brief: as §2
Helicobacter pylori [10] = assay: Antibacterial activity against Helicobacter pylori HP0016 was determined; method in brief: as §2
Helicobacter pylori [11] = assay: Antibacterial activity against Helicobacter pylori HP020 was determined; method in brief: as §3
[12] = system: Staphylococcus epidermidis; assay: Antibacterial activity against Staphylococcus epidermidis was determined; method in brief: as §1
Helicobacter pylori [13] = assay: Antibacterial activity against Helicobacter pylori HP003 was determined; method in brief: as §2
Helicobacter pylori [14] = assay: Antibacterial activity against Helicobacter pylori HP007 was determined; method in brief: as §2

Structure (SMILES)	MIC (Escherichia coli) [µg/mL]	MIC (Helicobacter pylori [1]) [µg/mL]	MIC (Staphylococcus aureus) [µg/mL]	MIC (Enterococcus faecalis) [µg/mL]	MIC (Helicobacter pylori [2]) [µg/mL]	MIC (Helicobacter pylori [3]) [µg/mL]	MIC (Morganella morganii) [µg/mL]	MIC (Klebsiella pneumoniae) [µg/mL]	MIC (Helicobacter pylori [4]) [µg/mL]	MIC (Helicobacter pylori [5]) [µg/mL]	MIC (Helicobacter pylori [6]) [µg/mL]	MIC (Helicobacter pylori [7]) [µg/mL]	MIC (Helicobacter pylori [8]) [µg/mL]	MIC (Helicobacter pylori [9]) [µg/mL]	MIC (Helicobacter pylori [10]) [µg/mL]	MIC (Helicobacter pylori [11]) [µg/mL]	MIC [12] [µg/mL]	MIC (Helicobacter pylori [13]) [µg/mL]	MIC (Helicobacter pylori [14]) [µg/mL]
Cc1ccc(COC(=O)c2ccc(-c3ccc(O)cc3)cc2)cc1	> 64	8 (≈ 25.1 µM)	> 64	–	–	–	–	–	–	–	–	–	–	–	–	–	–	–	–
O=C(O)c1ccc(-c2ccc(O)cc2)cc1	> 64	> 64	> 64	–	–	–	–	–	–	–	–	–	–	–	–	–	–	–	–
COC(=O)c1ccc(-c2ccc(O)cc2)cc1	> 64	> 64	> 64	–	–	–	–	–	–	–	–	–	–	–	–	–	–	–	–
NCc1ccc(C(=O)O)cc1 [AMINOMETHYLBENZOIC ACID]	> 64	> 64	> 64	–	–	–	–	–	–	–	–	–	–	–	–	–	–	–	–
CC1(C)S[C@@H]2[C@H](NC(=O)[C@H](N)c3ccc(O)cc3)C(=O)N2[C@H]1C(=O)O [AMOXICILLIN]	1.6 (≈ 4.38 µM)	0.05 (≈ 0.137 µM)	0.2 (≈ 0.547 µM)	0.78 (≈ 2.13 µM)	0.025 (≈ 0.0684 µM)	0.025 (≈ 0.0684 µM)	> 100	50 (≈ 137 µM)	0.05 (≈ 0.137 µM)	0.025 (≈ 0.0684 µM)	0.05 (≈ 0.137 µM)	0.05 (≈ 0.137 µM)	0.05 (≈ 0.137 µM)	0.025 (≈ 0.0684 µM)	0.05 (≈ 0.137 µM)	0.05 (≈ 0.137 µM)	0.78 (≈ 2.13 µM)	0.05 (≈ 0.137 µM)	0.05 (≈ 0.137 µM)
Cc1ncc([N+](=O)[O-])n1CCO [METRONIDAZOLE]	> 100	64 (≈ 374 µM)	> 100	> 100	4 (≈ 23.4 µM)	16 (≈ 93.5 µM)	> 100	> 100	8 (≈ 46.7 µM)	32 (≈ 187 µM)	8 (≈ 46.7 µM)	32 (≈ 187 µM)	32 (≈ 187 µM)	64 (≈ 374 µM)	32 (≈ 187 µM)	128 (≈ 748 µM)	> 100	2 (≈ 11.7 µM)	16 (≈ 93.5 µM)

Second part, led by results:

MIC (Escherichia coli) [µg/mL]	MIC (Helicobacter pylori [1]) [µg/mL]	MIC (Staphylococcus aureus) [µg/mL]	Structure (SMILES)	MIC (Enterococcus faecalis) [µg/mL]	MIC (Helicobacter pylori [2]) [µg/mL]	MIC (Helicobacter pylori [3]) [µg/mL]	MIC (Morganella morganii) [µg/mL]	MIC (Klebsiella pneumoniae) [µg/mL]	MIC (Helicobacter pylori [4]) [µg/mL]	MIC (Helicobacter pylori [5]) [µg/mL]	MIC (Helicobacter pylori [6]) [µg/mL]	MIC (Helicobacter pylori [7]) [µg/mL]	MIC (Helicobacter pylori [8]) [µg/mL]	MIC (Helicobacter pylori [9]) [µg/mL]	MIC (Helicobacter pylori [10]) [µg/mL]	MIC (Helicobacter pylori [11]) [µg/mL]	MIC [12] [µg/mL]	MIC (Helicobacter pylori [13]) [µg/mL]	MIC (Helicobacter pylori [14]) [µg/mL]
> 64	16	> 64	Cl.N=C(N)NCc1ccc(C(=O)Oc2ccccc2)cc1	–	–	–	–	–	–	–	–	–	–	–	–	–	–	–	–
> 64	> 64	> 64	Cl.N=C(N)NCc1ccc(C(=O)O)cc1	–	–	–	–	–	–	–	–	–	–	–	–	–	–	–	–
> 64	> 64	> 64	Cl.N=C(N)NCc1ccc(C(=O)Nc2ccccc2)cc1	–	–	–	–	–	–	–	–	–	–	–	–	–	–	–	–
> 64	0.8	> 64	Cc1ccc(COC(=O)c2ccc(-c3ccc(OC(=O)c4ccc(CN=C(N)N)cc4)cc3)cc2)cc1.Cl	> 64	0.4	0.8	> 64	> 64	0.8	0.8	0.4	1.6	0.8	1.6	0.8	0.8	> 64	0.8	0.8
> 64	> 64	> 64	Cc1ccc(CO)cc1	–	–	–	–	–	–	–	–	–	–	–	–	–	–	–	–
